Laboratory results published in ChEMBL document CHEMBL2163307, “Antibiotic optimization and chemical structure stabilization of thiomuracin A” (J Med Chem, 2012).
In brackets after ≈: the same amount, converted by molar mass. Activity calls are given as the source filed them. The rule behind the calls is not given here.

Key:
Streptococcus pyogenes = experiment: Antibacterial activity against Streptococcus pyogenes ATCC BAA-595 by broth microdilution method; format: functional
Outline: (§1)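 MIC by CLSI broth microdilution (M07-A8 for aerobes; M11-A7 for anaerobes).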

Staphylococcus aureus [1] = experiment: Antibacterial activity against methicillin-resistant Staphylococcus aureus isolate AKH Vienna A4.018 by broth microdilution method; format: functional
Outline: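 Broth microdilution MIC following CLSI M07-A8 (2009) and M11-A7 guidelines.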

Enterococcus faecalis [2] = experiment: Antibacterial activity against Enterococcus faecalis ATCC 29212 by broth microdilution method; format: functional; outline: as §1
[3] = Antibacterial activity against Clostridium difficile ATCC 43255 by broth microdilution method; format: functional; conditions: Clostridioides difficile; outline: as §1
Enterococcus faecium = experiment: Antibacterial activity against Enterococcus faecium 7130724 by broth microdilution method; format: functional; outline: as §1
Escherichia coli = experiment: Inhibition of elongation factor Tu-mediated protein synthesis in Escherichia coli S30 extract after 2 hrs by luciferase reporter gene assay
Outline: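 Coupled transcription/translation in E. coli S30 extract with pBESTluc template DNA, methionine-minus and cysteine-minus amino acid mixes, and S30 premix; test agent added as 40× stock in 20 μL reactions. Incubated 2 h at 37 °C; luciferase formed was read by luminescence after adding an equal volume of SteadyGlo reagent. Kirromycin and puromycin were positive controls; ampicillin was the negative control.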

Enterococcus faecalis [4] = experiment: Antibacterial activity against Enterococcus faecalis isolate NB04025 infected in iv dosed CD1 mouse assessed as protection from lethal infection after 5 days; format: functional; conditions: for ED50: 120 h
Outline: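 Female CD1 mice (21−25 g) infected ip with 1 × 10^8 CFU/mouse in 50% sterile rat fecal extract (10−100× minimal lethal dose). Single iv tail-vein bolus immediately after inoculation, several dose levels, six mice per group. Observed 5 days with implanted temperature transponders; moribund mice euthanized. ED50 with 95% CI from day-5 survival by probit analysis.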

Staphylococcus aureus [5] = experiment: Antibacterial activity against Staphylococcus aureus ATCC 49951 infected in iv dosed CD1 mouse assessed as protection from lethal infection administered 1 hr and 5 hrs post-infection measured after 5 days; format: functional; conditions: for ED50: ATCC 49951, iv
Outline: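 Female CD1 mice (21−25 g) infected ip with 1 × 10^8 CFU/mouse in 0.9% NaCl (10−100× minimal lethal dose). iv tail-vein bolus at 1 and 5 h post-inoculation, several dose levels, six mice per group. Watched 5 days with body temperature monitoring; moribund animals euthanized. ED50 with 95% CI from day-5 survival by probit analysis.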

[6] = Half life in Sprague-Dawley rat at 1 mg/kg, iv; format: ADME, organism-based; design: dose 1 mg/kg, route intravenous; conditions: in vivo
Outline: (§2)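 Intravenous PK (N = 2) in male Sprague−Dawley rats (220−270 g, about 6−10 weeks old) with dual jugular vein cannulas. Rats were fasted overnight before dosing and for 8 h after. Blood was collected into K2EDTA tubes and plasma was assayed by LC-MS/MS.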

Enterococcus faecalis [7] = experiment: Antibacterial activity against Enterococcus faecalis isolate NB04025; format: functional
[8] = AUC in Sprague-Dawley rat at 1 mg/kg, iv; format: ADME, organism-based; design: dose 1 mg/kg, route intravenous; conditions: plasma; outline: as §2
[9] = Clearance in Sprague-Dawley rat at 1 mg/kg, iv; format: ADME, organism-based; design: dose 1 mg/kg, route intravenous; conditions: in vivo; outline: as §2
[10] = Volume of distribution at steady state in Sprague-Dawley rat at 1 mg/kg, iv; format: ADME, organism-based; design: dose 1 mg/kg, route intravenous; conditions: in vivo, read-out: Vdss; outline: as §2
Staphylococcus aureus [11] = experiment: Antibacterial activity against Staphylococcus aureus ATCC 49951; format: functional
Enterococcus faecalis [12] = experiment: Ratio of daptomycin ED50 to compound ED50 for Enterococcus faecalis isolate NB04025 infected in iv dosed CD1 mouse; format: functional
Outline: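 Female CD1 mice (21−25 g) infected intraperitoneally with 1 × 10^8 CFU/mouse E. faecalis in 50% sterile rat fecal extract. Single iv tail-vein bolus given immediately after inoculation, at several dose levels, to groups of six mice. Vehicle was 5% DMA, 30% PEG400, 10% cremophor EL, 5% 0.1 N NaOH and 50% pH 7.4 buffer; daptomycin was given in saline. Survival followed 5 days; ED50 with 95% CI by probit analysis of day-5 survival.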

[13] = Solubility of the compound in DMF solution; format: physicochemical
[14] = Chemical stability of the compound in HCl at room temperature; format: physicochemical; conditions: buffer
[15] = Chemical stability of the compound in MeOH at room temperature; format: physicochemical
[16] = Solubility of the compound in DMSO solution; format: physicochemical
[17] = Chemical stability of the compound in water at room temperature; format: physicochemical; conditions: buffer
[18] = Chemical stability of the compound in water at 50 degC; format: physicochemical; conditions: buffer
[19] = Chemical stability of the compound in HCl at 50 degC; format: physicochemical; conditions: buffer
[20] = Chemical stability of the compound in MeOH at 50 degC; format: physicochemical

Row | SMILES | MIC (Streptococcus pyogenes) [mg/L] | MIC (Staphylococcus aureus [1]) [mg/L] | MIC (Enterococcus faecalis [2]) [mg/L] | MIC [3] [mg/L] | MIC (Enterococcus faecium) [mg/L] | further results
1 | Cc1sc2nc1C(=O)N[C@@H]([C@H](O)c1ccccc1)c1nc(cs1)C(=O)N[C@@H](Cc1ccc(O)cc1)C(=O)N[C@@H]([C@@H](C)[C@@H](O)CN)c1nc(cs1)-c1nc(cs1)-c1nc(-c3nc(C(N)=O)cs3)ccc1-c1nc(cs1)C(=O)N[C@H]2CC(N)=O | > 32 | 2 (≈ 1.64 µM) | 1 (≈ 0.821 µM) | 1 (≈ 0.821 µM) | 1 (≈ 0.821 µM) | –
2 | C=C(NC(=O)c1csc(-c2ccc3c(n2)-c2csc(n2)-c2csc(n2)[C@H]([C@@H](C)[C@@H]2CO2)NC(=O)[C@H](Cc2ccc(OC(C)=O)cc2)NC(=O)c2csc(n2)[C@H]([C@H](OC(C)=O)c2ccccc2)NC(=O)c2nc(sc2C)[C@H](CC(N)=O)NC(=O)c2csc-3n2)n1)C(=O)NC(=C)C(=O)OC | > 32 | > 32 | 32 (≈ 22.3 µM) | > 4 | 32 (≈ 22.3 µM) | inhibition (Escherichia coli): inactive
3 | Cc1sc2nc1C(=O)NCc1nc(cs1)C(=O)N[C@@H](Cc1ccc(O)cc1)C(=O)N1C[C@H](O)[C@H](C)[C@H]1c1nc(cs1)-c1nc(cs1)-c1nc(-c3nc(C(N)=O)cs3)ccc1-c1nc(cs1)C(=O)N[C@H]2CC(N)=O | > 32 | 2 (≈ 1.83 µM) | 4 (≈ 3.66 µM) | – | 4 (≈ 3.66 µM) | –
4 | CCCCCCCCCC(=O)N[C@@H](Cc1c[nH]c2ccccc12)C(=O)N[C@H](CC(N)=O)C(=O)N[C@@H](CC(=O)O)C(=O)N[C@@H]1C(=O)NCC(=O)N[C@@H](CCCN)C(=O)N[C@@H](CC(=O)O)C(=O)N[C@H](C)C(=O)N[C@@H](CC(=O)O)C(=O)NCC(=O)N[C@H](CO)C(=O)N[C@@H]([C@H](C)CC(=O)O)C(=O)N[C@@H](CC(=O)c2ccccc2N)C(=O)O[C@@H]1C | – | – | – | – | – | Activity (Enterococcus faecalis [4]): Dose-dependent effect; ED50 (Enterococcus faecalis [4]): 3 mg/kg; Activity (Staphylococcus aureus [5]): Dose-dependent effect; ED50 (Staphylococcus aureus [5]): 0.3 mg/kg
5 | Cc1sc2nc1C(=O)N[C@@H]([C@H](O)c1ccccc1)c1nc(cs1)C(=O)N[C@@H](Cc1ccc(O)cc1)C(=O)N[C@@H]([C@@H](C)[C@@H](O)CCl)c1nc(cs1)-c1nc(cs1)-c1nc(-c3nc(C(N)=O)cs3)ccc1-c1nc(cs1)C(=O)N[C@H]2CC(N)=O | 2 (≈ 1.62 µM) | 0.5 (≈ 0.404 µM) | 0.25 (≈ 0.202 µM) | 0.25 (≈ 0.202 µM) | 0.5 (≈ 0.404 µM) | –
6 | C=C(NC(=O)c1csc(-c2ccc3c(n2)-c2csc(n2)-c2csc(n2)[C@H]([C@@H](C)[C@@H]2CO2)NC(=O)[C@H](Cc2ccc(OC)cc2)NC(=O)c2csc(n2)[C@H]([C@H](O)c2ccccc2)NC(=O)c2nc(sc2C)[C@H](CC(N)=O)NC(=O)c2csc-3n2)n1)C(=O)NC(=C)C(=O)OC | > 32 | > 32 | 8 (≈ 5.85 µM) | 1 (≈ 0.731 µM) | 8 (≈ 5.85 µM) | inhibition (Escherichia coli): inactive
7 | Cc1sc2nc1C(=O)N[C@@H]([C@H](O)c1ccccc1)c1nc(cs1)C(=O)N[C@@H](Cc1ccc(O)cc1)C(=O)N1C[C@H](O)[C@H](C)[C@H]1c1nc(cs1)-c1nc(cs1)-c1nc(-c3nc(C(N)=O)cs3)ccc1-c1nc(cs1)C(=O)N[C@H]2CC(N)=O | 1 (≈ 0.833 µM) | 0.25 (≈ 0.208 µM) | 0.25 (≈ 0.208 µM) | < 0.008 | 0.5 (≈ 0.417 µM) | half-life [6]: 3.4 h; MIC (Enterococcus faecalis [7]): 0.125 mg/L (≈ 0.104 µM); Activity (Enterococcus faecalis [4]): Dose-dependent effect; ED50 (Enterococcus faecalis [4]): 1.5 mg/kg; AUC [8]: 1350 nM·h; clearance [9]: 0.606 L/h/kg; Vd [10]: 0.134 L/kg; MIC (Staphylococcus aureus [11]): 1 mg/L (≈ 0.833 µM); Activity (Staphylococcus aureus [5]): Dose-dependent effect; ED50 (Staphylococcus aureus [5]): 8 mg/kg; Ratio ED50 (Enterococcus faecalis [12]): 2
8 | Cc1sc2nc1C(=O)N[C@@H]([C@H](O)c1ccccc1)c1nc(cs1)C(=O)N[C@@H](Cc1ccc(O)cc1)C(=O)N[C@@H]([C@@H](C)[C@@H]1CO1)c1nc(cs1)-c1nc(cs1)-c1nc(-c3nc(C(N)=O)cs3)ccc1-c1nc(cs1)C(=O)N[C@H]2CC(N)=O | 2 (≈ 1.67 µM) | 0.5 (≈ 0.417 µM) | 0.25 (≈ 0.208 µM) | 0.003 (≈ 0.0025 µM) | 0.125 (≈ 0.104 µM) | –
9 | C=C(NC(=O)C(=C)NC(=O)c1csc(-c2ccc3c(n2)-c2csc(n2)-c2csc(n2)[C@H]([C@@H](C)[C@@H]2CO2)NC(=O)[C@H](Cc2ccc(O)cc2)NC(=O)c2csc(n2)[C@H]([C@H](O)c2ccccc2)NC(=O)c2nc(sc2C)[C@H](CC(N)=O)NC(=O)c2csc-3n2)n1)C(=O)O [THIOMURACIN A] | 0.5 (≈ 0.373 µM) | 0.5 (≈ 0.373 µM) | 0.5 (≈ 0.373 µM) | 0.03 (≈ 0.0224 µM) | 0.5 (≈ 0.373 µM) | solubility [13]: soluble; Stability [14]: Stable; Stability [15]: Stable; solubility [16]: soluble; Stability [17]: Stable; Stability [18]: Unstable; Stability [19]: Unstable; Stability [20]: Unstable
10 | C=C(NC(=O)c1csc(-c2ccc3c(n2)-c2csc(n2)-c2csc(n2)[C@H]([C@@H](C)[C@@H]2CO2)NC(=O)[C@H](Cc2ccc(O)cc2)NC(=O)c2csc(n2)[C@H]([C@H](O)c2ccccc2)NC(=O)c2nc(sc2C)[C@H](CC(N)=O)NC(=O)c2csc-3n2)n1)C(=O)NC(=C)C(=O)OC | > 32 | > 32 | 8 (≈ 5.91 µM) | 1 (≈ 0.739 µM) | 8 (≈ 5.91 µM) | inhibition (Escherichia coli): inactive
11 | Cc1sc2nc1C(=O)N[C@@H]([C@H](O)c1ccccc1)c1nc(cs1)C(=O)N[C@@H](Cc1ccc(O)cc1)C(=O)N[C@@H]([C@@H](C)[C@@H](O)CO)c1nc(cs1)-c1nc(cs1)-c1nc(-c3nc(C(N)=O)cs3)ccc1-c1nc(cs1)C(=O)N[C@H]2CC(N)=O | > 32 | > 32 | > 32 | 2 (≈ 1.64 µM) | > 32 | –
